In ChEMBL document CHEMBL3352416, “Discovery of carbohybrid-based 2-aminopyrimidine analogues as a new class of rapid-acting antimalarial agents using image-based cytological profiling assay” (J Med Chem, 2014):
Blank lines part the entries; values can stand above or below the molecule they belong to. Active and inactive are the calls of the source. The calls are words filed in the database; no cut-off is given here.

Assays:
Plasmodium falciparum [1] = experiment: Antimalarial activity against tightly synchronized Plasmodium falciparum K1 assessed as parasite stage accumulation index at schizonts stages at 10 uM treated at 18 hrs post-invasion for continuous duration of 36 hrs by automated image mining based cytological profiling assay; type: functional
Summary of the method: (§1)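 Tightly synchronized cultures exposed to 10 µM final from 6 hpi (early ring), 18 hpi (late ring) or 30 hpi (mid-trophozoite) for a continuous 36 h. Erythrocytes stained with WGA-AlexaFluor 488, parasite nuclei with DAPI, functional mitochondria with Mitotracker Red CMXRos. Stages (early rings, late rings, trophozoites, schizonts) classified by nuclear spot number and size. Viable parasitaemia and stage accumulation index obtained by automated image analysis.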

Plasmodium falciparum [2] = experiment: Antimalarial activity against tightly synchronized Plasmodium falciparum K1 assessed as parasite stage accumulation index at trophozoites stages at 10 uM treated at 30 hrs post-invasion for continuous duration of 36 hrs by automated image mining based cytological profiling assay; type: functional; summary of the method: as §1
Plasmodium falciparum [3] = experiment: Antimalarial activity against tightly synchronized Plasmodium falciparum K1 assessed as parasite stage accumulation index at schizonts stages at 10 uM treated at 30 hrs post-invasion for continuous duration of 36 hrs by automated image mining based cytological profiling assay; type: functional; summary of the method: as §1
Plasmodium falciparum [4] = experiment: Antimalarial activity against Plasmodium falciparum K1 by automated image mining based cytological profiling assay; type: functional, organism-based
Summary of the method: (§2)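 Parasite cultures in 384-well format, read by automated imaging. Infected erythrocytes detected by DAPI nuclear staining against WGA-AlexaFluor 488 host-cell stain, and viability by Mitotracker Red CMXRos. Total culture parasitaemia quantified. EC50 given as mean±SD of two independent experiments, each in duplicate.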

Plasmodium falciparum [5] = experiment: Antimalarial activity against Plasmodium falciparum W2 by automated image mining based cytological profiling assay; type: functional, organism-based; summary of the method: as §2
Plasmodium falciparum [6] = experiment: Antimalarial activity against Plasmodium falciparum HB3 by automated image mining based cytological profiling assay; type: functional; summary of the method: as §2
Plasmodium falciparum [7] = experiment: Antimalarial activity against tightly synchronized Plasmodium falciparum HB3 assessed as parasite stage accumulation index at early ring stages at 10 uM treated at 6 hrs post-invasion for continuous duration of 36 hrs by automated image mining based cytological profiling assay; type: functional
Plasmodium falciparum [8] = experiment: Antimalarial activity against tightly synchronized Plasmodium falciparum HB3 assessed as parasite stage accumulation index at late ring stages at 10 uM treated at 6 hrs post-invasion for continuous duration of 36 hrs by automated image mining based cytological profiling assay; type: functional; summary of the method: as §1
Plasmodium falciparum [9] = experiment: Antimalarial activity against tightly synchronized Plasmodium falciparum HB3 assessed as parasite stage accumulation index at trophozoites stages at 10 uM treated at 6 hrs post-invasion for continuous duration of 36 hrs by automated image mining based cytological profiling assay; type: functional; summary of the method: as §1
Plasmodium falciparum [10] = experiment: Antimalarial activity against tightly synchronized Plasmodium falciparum HB3 assessed as parasite stage accumulation index at schizonts stages at 10 uM treated at 6 hrs post-invasion for continuous duration of 36 hrs by automated image mining based cytological profiling assay; type: functional; summary of the method: as §1
Plasmodium falciparum [11] = experiment: Antimalarial activity against tightly synchronized Plasmodium falciparum HB3 assessed as parasite stage accumulation index at late ring stages at 10 uM treated at 18 hrs post-invasion for continuous duration of 36 hrs by automated image mining based cytological profiling assay; type: functional; summary of the method: as §1
Plasmodium falciparum [12] = experiment: Antimalarial activity against tightly synchronized Plasmodium falciparum HB3 assessed as parasite stage accumulation index at trophozoites stages at 10 uM treated at 18 hrs post-invasion for continuous duration of 36 hrs by automated image mining based cytological profiling assay; type: functional; summary of the method: as §1
Plasmodium falciparum [13] = experiment: Antimalarial activity against tightly synchronized Plasmodium falciparum HB3 assessed as parasite stage accumulation index at schizonts stages at 10 uM treated at 18 hrs post-invasion for continuous duration of 36 hrs by automated image mining based cytological profiling assay; type: functional; summary of the method: as §1
Plasmodium falciparum [14] = experiment: Antimalarial activity against tightly synchronized Plasmodium falciparum HB3 assessed as parasite stage accumulation index at schizonts stages at 10 uM treated at 30 hrs post-invasion for continuous duration of 36 hrs by automated image mining based cytological profiling assay; type: functional
Plasmodium falciparum [15] = experiment: Antimalarial activity against tightly synchronized Plasmodium falciparum W2 assessed as parasite stage accumulation index at early ring stages at 10 uM treated at 6 hrs post-invasion for continuous duration of 36 hrs by automated image mining based cytological profiling assay; type: functional; summary of the method: as §1
Plasmodium falciparum [16] = experiment: Antimalarial activity against tightly synchronized Plasmodium falciparum W2 assessed as parasite stage accumulation index at late ring stages at 10 uM treated at 6 hrs post-invasion for continuous duration of 36 hrs by automated image mining based cytological profiling assay; type: functional
Plasmodium falciparum [17] = experiment: Antimalarial activity against tightly synchronized Plasmodium falciparum W2 assessed as parasite stage accumulation index at trophozoites stages at 10 uM treated at 6 hrs post-invasion for continuous duration of 36 hrs by automated image mining based cytological profiling assay; type: functional
Plasmodium falciparum [18] = experiment: Antimalarial activity against tightly synchronized Plasmodium falciparum W2 assessed as parasite stage accumulation index at schizonts stages at 10 uM treated at 6 hrs post-invasion for continuous duration of 36 hrs by automated image mining based cytological profiling assay; type: functional; summary of the method: as §1
Plasmodium falciparum [19] = experiment: Antimalarial activity against tightly synchronized Plasmodium falciparum W2 assessed as parasite stage accumulation index at late ring stages at 10 uM treated at 18 hrs post-invasion for continuous duration of 36 hrs by automated image mining based cytological profiling assay; type: functional; summary of the method: as §1
Plasmodium falciparum [20] = experiment: Antimalarial activity against tightly synchronized Plasmodium falciparum W2 assessed as parasite stage accumulation index at schizonts stages at 10 uM treated at 18 hrs post-invasion for continuous duration of 36 hrs by automated image mining based cytological profiling assay; type: functional
Plasmodium falciparum [21] = experiment: Antimalarial activity against tightly synchronized Plasmodium falciparum W2 assessed as parasite stage accumulation index at trophozoites stages at 10 uM treated at 30 hrs post-invasion for continuous duration of 36 hrs by automated image mining based cytological profiling assay; type: functional; summary of the method: as §1
Plasmodium falciparum [22] = experiment: Antimalarial activity against tightly synchronized Plasmodium falciparum K1 assessed as parasite stage accumulation index at early ring stages at 10 uM treated at 6 hrs post-invasion for continuous duration of 36 hrs by automated image mining based cytological profiling assay; type: functional; summary of the method: as §1
Plasmodium falciparum [23] = experiment: Antimalarial activity against tightly synchronized Plasmodium falciparum K1 assessed as parasite stage accumulation index at late ring stages at 10 uM treated at 6 hrs post-invasion for continuous duration of 36 hrs by automated image mining based cytological profiling assay; type: functional
Plasmodium falciparum [24] = experiment: Antimalarial activity against tightly synchronized Plasmodium falciparum K1 assessed as parasite stage accumulation index at schizonts stages at 10 uM treated at 6 hrs post-invasion for continuous duration of 36 hrs by automated image mining based cytological profiling assay; type: functional; summary of the method: as §1
Plasmodium falciparum [25] = experiment: Antimalarial activity against tightly synchronized Plasmodium falciparum K1 assessed as parasite stage accumulation index at late ring stages at 10 uM treated at 18 hrs post-invasion for continuous duration of 36 hrs by automated image mining based cytological profiling assay; type: functional; summary of the method: as §1
Plasmodium falciparum [26] = experiment: Antimalarial activity against tightly synchronized Plasmodium falciparum K1 assessed as parasite stage accumulation index at trophozoites stages at 10 uM treated at 18 hrs post-invasion for continuous duration of 36 hrs by automated image mining based cytological profiling assay; type: functional; summary of the method: as §1
[27] = Selectivity index, ratio of CC50 for human HepG2 cells to EC50 for Plasmodium falciparum; type: toxicity, cell-based; conditions: read-out: Ratio CC50/EC50
Summary of the method: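 Ratio of HepG2 CC50 (resazurin assay) to the highest EC50 among P. falciparum K1, HB3 and W2. Parasite EC50 values are means of two independent experiments, each run in duplicate.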

Plasmodium falciparum [28] = experiment: Antimalarial activity against tightly synchronized Plasmodium falciparum K1 assessed as parasite stage accumulation index at early ring stages at 10 uM treated at 6 to 30 hrs post-invasion by automated image mining based cytological profiling assay; type: functional, organism-based
Plasmodium falciparum [29] = experiment: Antimalarial activity against tightly synchronized Plasmodium falciparum K1 assessed as parasite stage accumulation index at late ring stages at 10 uM treated at 6 to 30 hrs post-invasion by automated image mining based cytological profiling assay; type: functional, organism-based
Plasmodium falciparum [30] = experiment: Antimalarial activity against tightly synchronized Plasmodium falciparum K1 assessed as parasite stage accumulation index at trophozoites stages at 10 uM treated at 6 to 30 hrs post-invasion by automated image mining based cytological profiling assay; type: functional, organism-based
Plasmodium falciparum [31] = experiment: Antimalarial activity against tightly synchronized Plasmodium falciparum K1 assessed as parasite stage accumulation index at schizonts stages at 10 uM treated at 6 to 30 hrs post-invasion by automated image mining based cytological profiling assay; type: functional, organism-based
[32] = Stability in human liver microsomes assessed as remaining compound level at 1 uM incubated for 5 mins in presence of NADPH measured after 30 mins by LC/MS/MS method; type: ADME; conditions: read-out: Stability
Summary of the method: (§3)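 Percent parent compound remaining after 30 min incubation with liver microsomes; n = 3.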

[33] = Stability in mouse liver microsomes assessed as remaining compound level at 1 uM incubated for 5 mins in presence of NADPH measured after 30 mins by LC/MS/MS method; type: ADME; conditions: read-out: Stability; summary of the method: as §3
[34] = Tmax in Sprague-Dawley rat at 1 mg/kg, ip; type: ADME, organism-based; design: dose 1 mg/kg, route intraperitoneal; conditions: in vivo
[35] = Tmax in Sprague-Dawley rat at 5 mg/kg, ip; type: ADME, organism-based; design: dose 5 mg/kg, route intraperitoneal; conditions: in vivo
[36] = Cmax in Sprague-Dawley rat at 1 mg/kg, ip; type: ADME, organism-based; design: dose 1 mg/kg, route intraperitoneal; conditions: in vivo
[37] = Cmax in Sprague-Dawley rat at 5 mg/kg, ip; type: ADME, organism-based; design: dose 5 mg/kg, route intraperitoneal; conditions: in vivo
[38] = AUC in Sprague-Dawley rat at 1 mg/kg, ip; type: ADME, organism-based; design: dose 1 mg/kg, route intraperitoneal; conditions: plasma
[39] = AUC in Sprague-Dawley rat at 5 mg/kg, ip; type: ADME, organism-based; design: dose 5 mg/kg, route intraperitoneal; conditions: plasma
[40] = Half life in Sprague-Dawley rat at 1 mg/kg, ip; type: ADME, organism-based; design: dose 1 mg/kg, route intraperitoneal; conditions: in vivo
[41] = Half life in Sprague-Dawley rat at 5 mg/kg, ip; type: ADME, organism-based; design: dose 5 mg/kg, route intraperitoneal; conditions: in vivo
Plasmodium chabaudi [42] = experiment: Antimalarial activity against Plasmodium chabaudi infected in BALB/c mouse assessed as reduction in parasitaemia level treated intraperitoneally on day 1 to day 3 post-infection measured on day 4 post-infection by Giemsa staining based light microscopy; type: functional
Summary of the method: (§4)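 Groups of five BALB/c mice infected i.p. with 2 × 10^7 P. chabaudi-parasitized erythrocytes. Day 1 pre-treatment parasitaemia read from tail-blood thin smears, then i.p. dosing at 0.03, 0.3, 3, 10 or 30 mg/kg, repeated for two more days. Day 4 parasitaemia scored by light microscopy of Giemsa-stained thin smears; dose-response evaluated by probit analysis.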

Plasmodium chabaudi [43] = experiment: Antimalarial activity against Plasmodium chabaudi infected in BALB/c mouse assessed as reduction in accumulation of ring-stage parasites level at 3 to 30 mg/kg, ip treated on day 1 to day 3 post-infection measured on day 4 post-infection by Giemsa staining based light microscopy; type: functional, organism-based; summary of the method: as §4
Plasmodium chabaudi [44] = experiment: Antimalarial activity against Plasmodium chabaudi infected in BALB/c mouse assessed as reduction in blood parasitaemia level at 3 to 30 mg/kg, ip treated on day 1 to day 3 post-infection measured on day 4 post-infection by Giemsa staining based light microscopy; type: functional, organism-based; summary of the method: as §4

EC50 (Plasmodium falciparum [4]): 208 nM
EC50 (Plasmodium falciparum [5]): 221 nM
EC50 (Plasmodium falciparum [6]): 33 nM
SMILES: CCN(CC)CCCC(C)Nc1ccnc2cc(Cl)ccc12 (stereo not drawn) [CHLOROQUINE]
Activity (Plasmodium falciparum [1]): 0.37
Activity (Plasmodium falciparum [2]): 0.75
Activity (Plasmodium falciparum [3]): 0.56
Activity (Plasmodium falciparum [7]): 1.82
Activity (Plasmodium falciparum [8]): 3.05
Activity (Plasmodium falciparum [9]): 0.52
Activity (Plasmodium falciparum [10]): 0.2
Activity (Plasmodium falciparum [11]): 2.17
Activity (Plasmodium falciparum [12]): 1.85
Activity (Plasmodium falciparum [13]): 0.82
Activity (Plasmodium falciparum [14]): 1.83
Activity (Plasmodium falciparum [15]): 1.78
Activity (Plasmodium falciparum [16]): 1.51
Activity (Plasmodium falciparum [17]): 0.65
Activity (Plasmodium falciparum [18]): 0.53
Activity (Plasmodium falciparum [19]): 1.82
Activity (Plasmodium falciparum [20]): 1.64
Activity (Plasmodium falciparum [21]): 1.26
Activity (Plasmodium falciparum [22]): 1.72
Activity (Plasmodium falciparum [23]): 1.62
Activity (Plasmodium falciparum [24]): 0.25
Activity (Plasmodium falciparum [25]): 1.38
Activity (Plasmodium falciparum [26]): 1.22

EC50 (Plasmodium falciparum [4]): 92 nM
EC50 (Plasmodium falciparum [5]): 80 nM
EC50 (Plasmodium falciparum [6]): 80 nM
remaining at 30 min, 1 µM [32]: 89%
remaining at 0.5 h, 1 µM [33]: 81.6%
Tmax [34]: 3.4 h
Tmax [35]: 4 h
Cmax [36]: 1030 ng/mL
Cmax [37]: 3070 ng/mL
AUC [38]: 8200 ng·h/mL
AUC [39]: 26600 ng·h/mL
half-life [40]: 6.36 h
half-life [41]: 5.78 h
SMILES: COc1ccc(CO[C@@H]([C@H](COC(c2ccccc2)(c2ccccc2)c2ccccc2)N=[N+]=[N-])[C@H](OCc2ccc(OC)cc2)c2cnc(N(C)C)nc2)cc1
selectivity ratio [27]: > 1000
Activity (Plasmodium falciparum [28]): Active
Activity (Plasmodium falciparum [29]): Active
Activity (Plasmodium falciparum [30]): Active
Activity (Plasmodium falciparum [31]): Active
inhibition (Plasmodium chabaudi [42]): Dose dependent effect
ED50 (Plasmodium chabaudi [42]; ip): 0.12 mg/kg
inhibition (Plasmodium chabaudi [43]): Active
inhibition (Plasmodium chabaudi [44]): Active
